Experimental data as given in the RNAGym collection of RNA variant scans (doi:10.1126/science.aae0568).
Fewer inactive variants are shown than the library holds.

B1: tRNA (parent)
chain: GUUCCGUUGGCGUAAUGGUAACGCGUCUCCCUCCUAAGGAGAAGACUGCGGGUUCGAGUCCCGUACGGAACG

Variants of: B1
Test: yeast fitness relative to wild type (ratio to wild type); higher = fitter; tRNA-Arg(CCU), competitive growth, 37 C, YPD
In short: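 The tRNA-Arg(CCU) gene variants were made by chemical synthesis with a 3% per-site mutation rate at 69 sites and inserted at the native genomic locus of Saccharomyces cerevisiae. After pooling, the strains were competed in YPD at 37°C for 24 hours in six parallel replicates. Gene amplicons from the start population and each end population were read by 100-nucleotide paired-end sequencing, and Darwinian fitness relative to wild type was taken from genotype frequency changes. Genotypes needed ≥ 100 starting reads, and estimates < 0.5 were set to 0.5.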
With C4G A15G C22G G23A C49A the yeast fitness was ≤ 0.5. For C4G C11G C27G A57G U59G, the yeast fitness was ≤ 0.5. For C4G C11A G17A A20G C27U A43U C49G, the yeast fitness was ≤ 0.5. Work on C4A C27U U28G C33G A36G yielded a yeast fitness of 0.533. In the case of C4G C5A U19A C24G C29G C66U, the yeast fitness is reported as ≤ 0.5. Variant C4A C22G G51C A65C has a yeast fitness of 0.731. For U3G U8A C24A G56C, the yeast fitness was ≤ 0.5. In the case of C4A C5U G39C A42C, the yeast fitness is reported as ≤ 0.5. With C4A U26G C29G U47G U59G the yeast fitness was ≤ 0.5. With C4G C5A A21U C34G the yeast fitness was ≤ 0.5. With C4G A45U the yeast fitness was 0.91. C4A U19G A36C showed a yeast fitness of 0.506. For C4A C31G C62G G68C, the yeast fitness was ≤ 0.5. Work on C4A G67U yielded a yeast fitness of 0.843. In the case of C4G A14C G25C U32C A45U A57U, the yeast fitness is reported as ≤ 0.5. For C4A C31U C34A A40G, the yeast fitness was ≤ 0.5. For C4G A14G C30G G63C, the yeast fitness was ≤ 0.5. For C4A C5A C22A U28G C33G A57G, the yeast fitness was ≤ 0.5. For C4A G25C C61A, the yeast fitness was 0.694. In the case of C4A G10A G50A, the yeast fitness is reported as ≤ 0.5. In the case of C4A C24U U47G, the yeast fitness is reported as ≤ 0.5. For C4A C22U C33G A45C U47C U53G A69C, the yeast fitness was ≤ 0.5. In the case of C4A U8C C24G G44C G68U, the yeast fitness is reported as ≤ 0.5. For C4A G6A A21C C24U A43G, the yeast fitness was ≤ 0.5. With C4A C22G C55G G63C the yeast fitness was ≤ 0.5. With C4A G41C C49U the yeast fitness was ≤ 0.5. In the case of C4A U26C C27G C33G A37U G41A A57G C62G, the yeast fitness is reported as ≤ 0.5. Variant C4A A15G C27U has a yeast fitness of 0.664. In the case of C4A U16C G17A U32C, the yeast fitness is reported as ≤ 0.5. In the case of C4A A15G C22U A36U C60A, the yeast fitness is reported as ≤ 0.5. With C4A G18C C33G the yeast fitness was 0.591. For C4G C11G C55U, the yeast fitness was ≤ 0.5. In the case of C4A C29G G50A, the yeast fitness is reported as ≤ 0.5. With C4A G6A G67U the yeast fitness was ≤ 0.5. For C4A G17C G23C A45C U54C, the yeast fitness was ≤ 0.5. For C4G A40U A42C A57C, the yeast fitness was ≤ 0.5. Work on C4A C11G C31U G38C G52A C66G yielded a yeast fitness of 0.649. In the case of C4A C5G C24U G25A A57U, the yeast fitness is reported as ≤ 0.5. With C4G A65U G68U the yeast fitness was 1.11. With C4A A20G G58A A70C the yeast fitness was 1.02. With C4G C5G C31A U35C C46A G67A the yeast fitness was ≤ 0.5. With C4A C61A G67A the yeast fitness was ≤ 0.5. For C4A A42U A57U G58C, the yeast fitness was ≤ 0.5. C4A G68C gave a yeast fitness of 0.808. With U3G G48A U53G the yeast fitness was ≤ 0.5. C4A U26A A45U gave a yeast fitness of 0.656. In the case of C4A U8C C49U C55A C66U, the yeast fitness is reported as ≤ 0.5. C4A U35C G48C C55U G56A showed a yeast fitness of 0.51. In the case of C4A C22A, the yeast fitness is reported as 0.706. With C4A C27U A42U C62U the yeast fitness was ≤ 0.5. Variant C4A C5U C22U C34A has a yeast fitness of 0.576. In the case of C4A C11U C34G C62A, the yeast fitness is reported as 0.748. U3G G51A showed a yeast fitness of 0.701. For C4A C5A C11G A15U U19C A21U, the yeast fitness was ≤ 0.5. For C4A C24U C46U C55A C66U, the yeast fitness was ≤ 0.5. For C4A G9C C11G C30A C55A C62A, the yeast fitness was ≤ 0.5. In the case of C4A A15G C31G G50A, the yeast fitness is reported as ≤ 0.5. For C4A A14C U19A, the yeast fitness was ≤ 0.5. With C4G A36U C46G C62A A69C the yeast fitness was ≤ 0.5. In the case of C4G A45G U54A, the yeast fitness is reported as ≤ 0.5. In the case of C4G A40G C55U, the yeast fitness is reported as ≤ 0.5. Work on C4A G56A C62U yielded a yeast fitness of 0.626. C4G A36G showed a yeast fitness of 0.939. Variant C4A C22U U54A has a yeast fitness of 0.685. In the case of C4G A43C C62A, the yeast fitness is reported as ≤ 0.5. In the case of C4A U8C G18C C33U, the yeast fitness is reported as ≤ 0.5. For C4A A20U A43U A57C, the yeast fitness was ≤ 0.5. C4G A57C gave a yeast fitness of 0.57. With C4A G23A U28A G48A A70C the yeast fitness was ≤ 0.5. In the case of C4G C11A U32G A36G, the yeast fitness is reported as ≤ 0.5. With C4A A36C the yeast fitness was 0.686. For C4G A37U C60U, the yeast fitness was ≤ 0.5. In the case of C4A A15U G18C C55U G56C G67A, the yeast fitness is reported as ≤ 0.5. C4A C11G showed a yeast fitness of 0.769. C4A A70G gave a yeast fitness of 0.93. Work on C4A A70U yielded a yeast fitness of 0.879. In the case of C4G A42C G50A, the yeast fitness is reported as ≤ 0.5. For C4A C27U U28G C33G A36G G56C, the yeast fitness was ≤ 0.5. C4G A40U A69U gave a yeast fitness of 0.72. With C4A U28A C31G U35A U47A U54A the yeast fitness was ≤ 0.5. In the case of C4A C5G U53A, the yeast fitness is reported as ≤ 0.5. With C4A G9C C30A G39A C61G the yeast fitness was ≤ 0.5. In the case of C4A G17A G51C G63A, the yeast fitness is reported as ≤ 0.5. With C4A G51C C66U the yeast fitness was ≤ 0.5. For C4G A20U G56C, the yeast fitness was ≤ 0.5. C4A G23C C24U A65G showed a yeast fitness of 0.556. In the case of C4A A14G U26A, the yeast fitness is reported as ≤ 0.5. With U3G G44A G67C the yeast fitness was ≤ 0.5. For C4A C27G G52A, the yeast fitness was 0.713. C4A U13G C24U A42G G52A gave a yeast fitness of 0.601. For C4G C5A, the yeast fitness was 0.765. With U3G G41C G51C A57G the yeast fitness was ≤ 0.5. For C4A G39C G41C G56C, the yeast fitness was ≤ 0.5. For C4A C5U C34U U64G A69U, the yeast fitness was ≤ 0.5. With C4A C27A C62A the yeast fitness was ≤ 0.5. Variant C4A G17C has a yeast fitness of 0.629. Work on U3G C55U yielded a yeast fitness of 0.784. In the case of C4G A43U G44C, the yeast fitness is reported as 0.531. For C4A C30A A40G G48A, the yeast fitness was ≤ 0.5. With C4A A20C A42U C66U the yeast fitness was ≤ 0.5. Variant C4G has a yeast fitness of 1.01. Work on C4A yielded a yeast fitness of 0.998. For C4G A15G, the yeast fitness was 0.732. With C4A C46U G68A the yeast fitness was 0.887. Work on C4A G39C G44C G52C yielded a yeast fitness of 0.685. With C4A G18C A43C C62G A65C C66A the yeast fitness was ≤ 0.5. In the case of C4A A43C G51A G56C, the yeast fitness is reported as 0.516. In the case of C4A A45U C55U A70C, the yeast fitness is reported as ≤ 0.5. With C4A U35C G44C the yeast fitness was ≤ 0.5. For C4A C5U U8C, the yeast fitness was ≤ 0.5. In the case of C4G C5U U13A A40C G58A G68C, the yeast fitness is reported as ≤ 0.5. With U3G G17C G18C C22A C60A C66U the yeast fitness was ≤ 0.5. For C4A G18C, the yeast fitness was 0.58. For C4A G18A, the yeast fitness was 0.78. Variant C4A A42G C60G has a yeast fitness of 0.53. Variant C4A G56U has a yeast fitness of 0.786. With U3G C66U the yeast fitness was 0.699. With C4A C27U U28G C33G A36G G50C C66U the yeast fitness was ≤ 0.5. For C4A A14G G17A C60G, the yeast fitness was ≤ 0.5. In the case of C4A C29U C33A A36C A42C A45G, the yeast fitness is reported as ≤ 0.5. For C4G A15G U26G, the yeast fitness was ≤ 0.5. In the case of U3G C49G G56A, the yeast fitness is reported as ≤ 0.5. In the case of C4A C11U U32A G38C C55U G58A G67A, the yeast fitness is reported as ≤ 0.5. Work on C4G A45G G68C yielded a yeast fitness of 0.567. For C4A C5U C22U C34A C61G, the yeast fitness was ≤ 0.5. In the case of C4G A43C C55A A57C, the yeast fitness is reported as ≤ 0.5. In the case of C4A C55G C61U, the yeast fitness is reported as ≤ 0.5. C4A C33U showed a yeast fitness of 0.754. In the case of U3G G38A C60A, the yeast fitness is reported as ≤ 0.5. For C4A U16A A43C C46U, the yeast fitness was ≤ 0.5. C4A A20G gave a yeast fitness of 0.859. With C4A C31U G44A A45U the yeast fitness was 0.574. In the case of C4A G17A C27G G63A, the yeast fitness is reported as ≤ 0.5. With C4A U16C C33U A42G the yeast fitness was ≤ 0.5. In the case of C4A C11G U13G G25A C62U G63A, the yeast fitness is reported as ≤ 0.5. In the case of C4A A20U U28A C31U C55G A57C, the yeast fitness is reported as ≤ 0.5. For C4A U32G A45G A69U, the yeast fitness was ≤ 0.5. In the case of C4A C5G C22U, the yeast fitness is reported as ≤ 0.5. C4A G6A A40G U53G C62G C66U showed a yeast fitness of 0.6. In the case of C4A C22U C24A C29A A36C, the yeast fitness is reported as 0.518. With U3G U13C C33G the yeast fitness was ≤ 0.5. With C4A G17A G41A U54A A57C the yeast fitness was ≤ 0.5. In the case of U3G U8A C31A G52A, the yeast fitness is reported as ≤ 0.5. For C4A G41A A42C G50C A70G, the yeast fitness was ≤ 0.5. For C4A G9A C22A C27G U54A, the yeast fitness was ≤ 0.5. With C4G A15C U26G G41C A69U the yeast fitness was ≤ 0.5. Variant C4G A37U has a yeast fitness of 0.681. C4A U19A C27U G67A gave a yeast fitness of 0.573. For C4G C5U C30U G39A, the yeast fitness was ≤ 0.5. For C4A U8C G51C, the yeast fitness was ≤ 0.5. For C4A G12C U19C C24G A43U C61A, the yeast fitness was 0.502. For C4A G48C G51C A57U G68C, the yeast fitness was ≤ 0.5. Variant C4A U64A has a yeast fitness of 0.815. In the case of C4A A15G G17A, the yeast fitness is reported as 0.724. For C4A C22G C29U U35C, the yeast fitness was ≤ 0.5. C4A U32C C46A gave a yeast fitness of 0.697. For C4A C5U C22U C34A C62G, the yeast fitness was ≤ 0.5. With C4A A15C C66U the yeast fitness was ≤ 0.5. Variant C4A C24A G51C has a yeast fitness of 0.595. In the case of C4A G6A G50A, the yeast fitness is reported as ≤ 0.5. Variant C4G A15G G17C C34A has a yeast fitness of 0.598. With U3G G51A C66U the yeast fitness was ≤ 0.5. With C4G A14G C27U A42U the yeast fitness was ≤ 0.5. In the case of C4G A15U A21G G48A G50C, the yeast fitness is reported as ≤ 0.5. C4A A21U gave a yeast fitness of 0.676. Variant C4A G38C has a yeast fitness of 0.652. With C4G A45G A57U C66U the yeast fitness was 0.512.
